Experiment [1] concerns the target T1, Fatty-acid amide hydrolase 1 (Rattus norvegicus, UniProt P97612).
T1 sequence (P97612 whole entry): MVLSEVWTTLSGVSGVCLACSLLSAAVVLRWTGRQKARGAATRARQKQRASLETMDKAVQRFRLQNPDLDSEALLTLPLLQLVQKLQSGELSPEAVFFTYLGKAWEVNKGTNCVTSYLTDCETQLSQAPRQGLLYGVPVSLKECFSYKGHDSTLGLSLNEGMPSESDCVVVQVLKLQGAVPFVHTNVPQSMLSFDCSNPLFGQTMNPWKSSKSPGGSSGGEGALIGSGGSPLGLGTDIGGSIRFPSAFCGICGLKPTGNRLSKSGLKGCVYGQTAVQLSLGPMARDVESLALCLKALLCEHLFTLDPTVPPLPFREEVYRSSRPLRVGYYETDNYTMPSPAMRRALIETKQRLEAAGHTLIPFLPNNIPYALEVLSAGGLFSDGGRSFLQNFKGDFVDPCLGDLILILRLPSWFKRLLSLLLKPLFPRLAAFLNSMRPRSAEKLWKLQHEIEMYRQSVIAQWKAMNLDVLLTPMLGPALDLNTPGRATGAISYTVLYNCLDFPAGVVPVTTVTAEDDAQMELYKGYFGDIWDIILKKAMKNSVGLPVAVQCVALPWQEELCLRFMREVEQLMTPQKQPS
Briefly: Inhibition of rat brain FAAH mediated [14C]anandamide hydrolysis. The essentials:
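Hydrolysis of [14C]anandamide was measured with rat brain membranes as the enzyme source; means of n = 4.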

Another experiment has as its system RBL-2H3. In words: Inhibition of [14C]anandamide uptake in rat RBL-2H3. The format is functional, cell-based. The gist of the method:
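Uptake of [14C]anandamide was measured in intact RBL-2H3 cells; means of n = 4.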

A short description of experiment [2]: Inhibition of human MAGL mediated [14C]2-AG hydrolysis in COS cell. The experiment is classed as cell-based. The essentials:
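Enzyme source was cytosolic fractions of COS cells (MAGL-expressing), with hydrolysis of [14C]2-AG as the read-out; means of 4 determinations.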

The target in experiment [3] is T2, Diacylglycerol lipase-alpha (Homo sapiens, UniProt Q9Y4D2).
T2 sequence (Q9Y4D2 whole entry): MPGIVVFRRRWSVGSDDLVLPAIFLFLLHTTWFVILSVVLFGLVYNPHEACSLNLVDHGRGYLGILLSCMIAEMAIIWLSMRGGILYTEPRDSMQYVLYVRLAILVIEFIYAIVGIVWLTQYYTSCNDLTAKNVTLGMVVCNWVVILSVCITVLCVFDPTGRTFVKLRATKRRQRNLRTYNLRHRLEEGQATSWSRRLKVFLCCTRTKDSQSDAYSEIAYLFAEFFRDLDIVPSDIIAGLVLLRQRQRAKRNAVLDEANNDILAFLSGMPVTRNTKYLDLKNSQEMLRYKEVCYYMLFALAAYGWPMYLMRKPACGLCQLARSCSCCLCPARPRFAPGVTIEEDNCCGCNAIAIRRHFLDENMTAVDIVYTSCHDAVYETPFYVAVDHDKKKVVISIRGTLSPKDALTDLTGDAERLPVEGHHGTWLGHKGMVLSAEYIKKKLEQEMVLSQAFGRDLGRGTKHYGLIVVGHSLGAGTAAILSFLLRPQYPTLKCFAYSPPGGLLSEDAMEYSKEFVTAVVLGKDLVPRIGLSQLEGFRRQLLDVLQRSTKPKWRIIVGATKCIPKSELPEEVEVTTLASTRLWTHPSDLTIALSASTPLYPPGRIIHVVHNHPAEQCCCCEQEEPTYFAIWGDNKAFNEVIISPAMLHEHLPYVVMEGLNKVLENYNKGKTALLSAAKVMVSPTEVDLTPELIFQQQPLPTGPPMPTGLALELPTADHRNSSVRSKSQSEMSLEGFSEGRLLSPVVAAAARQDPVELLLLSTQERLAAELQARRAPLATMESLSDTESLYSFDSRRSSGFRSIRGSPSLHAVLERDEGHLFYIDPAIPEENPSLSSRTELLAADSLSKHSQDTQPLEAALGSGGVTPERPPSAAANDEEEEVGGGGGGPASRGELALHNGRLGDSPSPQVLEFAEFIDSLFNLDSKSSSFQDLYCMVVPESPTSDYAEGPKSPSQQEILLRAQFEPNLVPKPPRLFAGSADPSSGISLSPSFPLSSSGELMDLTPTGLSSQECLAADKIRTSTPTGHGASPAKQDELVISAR
Briefly: Inhibition of human DAGLalpha mediated sn-1-[14C]oleoyl-2-arachidonoyl-glycerol hydrolysis to 2-AG in COS cell. The gist of the method:
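Substrate: sn-1-[14C]oleoyl-2-arachidonoyl-glycerol. Conversion into 2-AG and [14C]oleic acid was followed using membranes of COS cells overexpressing human recombinant DAGLα; n = 4 means.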

In a further experiment the target is Cannabinoid receptor 1 (Homo sapiens, UniProt P21554). In words: Binding affinity to human CB1 receptor expressed in COS cells. The experiment is classed as cell-based. The essentials:
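Tested at CB1 receptors in transfected COS cells; means of 4 separate determinations.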

For another experiment, the target named is Cannabinoid receptor 2 (Homo sapiens, UniProt P34972). Briefly: Binding affinity to human CB2 receptor expressed in COS cells. The format is cell-based. The essentials: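 Human CB2 receptor expressed by transfection in COS cells. Each value is the mean of 4 separate determinations.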
For experiment [4], the target named is Transient receptor potential cation channel subfamily A member 1 (Rattus norvegicus, UniProt Q6RI86). Briefly: Agonist activity at rat TRPA1 channel expressed in human HEK293 cells assessed as elevation in intracellular calcium flux. The experiment is classed as functional, cell-based. The essentials:
(§1)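 Stably rat TRPA1-transfected HEK-293 cells, grown 3 days, were loaded with 4 µM Fluo4-AM plus 0.02% Pluronic for 1 h at room temperature. They were washed and resuspended in Tyrode's buffer pH 7.4, and [Ca2+]i was read under stirring (ex 488/em 516 nm) before and after compound addition. EC50 is the half-maximal [Ca2+]i rise. Efficacy (100 µM compound) is expressed relative to 100 µM mustard oil; n = 4 means.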

Experiment [5] has as its target Transient receptor potential cation channel subfamily A member 1 (Rattus norvegicus) (UniProt Q6RI86). Briefly: Agonist activity at rat TRPA1 channel expressed in human HEK293 cells assessed as elevation in intracellular calcium flux at 100 uM relative to mustard oil. The format is functional, cell-based. The essentials: as §1
On the technique in general: A change in cytosolic calcium serves as a functional read-out for many receptors and channels.

Experiment [6] deals with T3, Transient receptor potential cation channel subfamily V member 1 (Homo sapiens, UniProt Q8NER1). Briefly: Agonist activity at human TRPV1 channel expressed in human HEK293 cells assessed as elevation in intracellular calcium flux. The experiment is classed as functional, cell-based. The essentials:
(§2)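 HEK-293 cells overexpressing TRPV1 were used, with intracellular Ca2+ elevation as the read-out. The single-point value is the effect of 10 µM compound as percent of the Ca2+ response to 4 µM ionomycin. Data are means of 4 separate determinations.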

The target in experiment [7] is T3, Transient receptor potential cation channel subfamily V member 1. Briefly: Agonist activity at human TRPV1 channel expressed in human HEK293 cells assessed as elevation in intracellular calcium flux at 10 uM relative to ionomycin. The experiment is classed as functional, cell-based. The essentials:
as §2

Molecules are shown by their SMILES.

Chain of Transient receptor potential cation channel subfamily A member 1 (Q6RI86 whole entry): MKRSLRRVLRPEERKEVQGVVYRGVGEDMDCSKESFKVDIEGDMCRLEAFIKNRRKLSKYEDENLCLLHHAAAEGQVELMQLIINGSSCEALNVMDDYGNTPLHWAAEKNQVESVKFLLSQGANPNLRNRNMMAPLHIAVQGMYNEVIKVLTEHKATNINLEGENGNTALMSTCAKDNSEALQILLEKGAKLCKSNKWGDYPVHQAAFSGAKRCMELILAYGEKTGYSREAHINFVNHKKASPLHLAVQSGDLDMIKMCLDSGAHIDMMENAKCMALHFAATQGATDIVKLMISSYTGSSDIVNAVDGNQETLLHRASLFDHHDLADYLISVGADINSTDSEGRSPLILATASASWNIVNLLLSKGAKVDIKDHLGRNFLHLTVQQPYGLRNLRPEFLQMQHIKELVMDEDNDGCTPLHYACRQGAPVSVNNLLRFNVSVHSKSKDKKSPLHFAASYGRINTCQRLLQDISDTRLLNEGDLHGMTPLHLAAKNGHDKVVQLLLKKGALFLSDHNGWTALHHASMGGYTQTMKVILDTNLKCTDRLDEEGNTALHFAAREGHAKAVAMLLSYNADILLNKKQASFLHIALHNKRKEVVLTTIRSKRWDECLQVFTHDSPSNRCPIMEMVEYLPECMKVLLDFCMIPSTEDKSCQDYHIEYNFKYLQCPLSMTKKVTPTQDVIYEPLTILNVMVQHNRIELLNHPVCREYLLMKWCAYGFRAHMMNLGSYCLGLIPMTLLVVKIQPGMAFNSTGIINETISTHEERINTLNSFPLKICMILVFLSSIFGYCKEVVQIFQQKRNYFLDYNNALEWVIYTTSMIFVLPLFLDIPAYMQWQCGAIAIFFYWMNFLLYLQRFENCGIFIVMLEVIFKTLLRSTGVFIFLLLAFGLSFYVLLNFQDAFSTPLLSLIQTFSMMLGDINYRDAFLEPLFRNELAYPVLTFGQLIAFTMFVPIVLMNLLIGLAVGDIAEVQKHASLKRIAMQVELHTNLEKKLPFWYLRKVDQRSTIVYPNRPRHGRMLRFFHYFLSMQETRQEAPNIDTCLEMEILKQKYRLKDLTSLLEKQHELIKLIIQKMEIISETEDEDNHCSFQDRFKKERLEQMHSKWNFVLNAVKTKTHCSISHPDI
Chain of Transient receptor potential cation channel subfamily A member 1 (Rattus norvegicus) (Q6RI86 whole entry): as above
Chain of Cannabinoid receptor 1 (P21554 whole entry): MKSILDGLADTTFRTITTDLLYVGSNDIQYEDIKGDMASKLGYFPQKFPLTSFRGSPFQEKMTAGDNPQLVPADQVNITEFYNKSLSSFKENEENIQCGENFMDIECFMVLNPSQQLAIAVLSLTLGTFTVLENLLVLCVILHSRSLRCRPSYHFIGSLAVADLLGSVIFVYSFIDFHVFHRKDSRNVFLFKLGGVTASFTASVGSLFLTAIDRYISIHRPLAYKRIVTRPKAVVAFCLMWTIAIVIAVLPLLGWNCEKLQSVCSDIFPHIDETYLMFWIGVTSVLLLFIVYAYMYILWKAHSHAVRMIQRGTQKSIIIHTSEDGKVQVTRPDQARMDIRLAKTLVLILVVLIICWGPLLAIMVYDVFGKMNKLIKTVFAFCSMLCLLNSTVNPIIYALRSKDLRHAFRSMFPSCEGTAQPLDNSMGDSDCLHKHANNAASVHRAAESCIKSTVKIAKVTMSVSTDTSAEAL
Chain of Cannabinoid receptor 2 (P34972 whole entry): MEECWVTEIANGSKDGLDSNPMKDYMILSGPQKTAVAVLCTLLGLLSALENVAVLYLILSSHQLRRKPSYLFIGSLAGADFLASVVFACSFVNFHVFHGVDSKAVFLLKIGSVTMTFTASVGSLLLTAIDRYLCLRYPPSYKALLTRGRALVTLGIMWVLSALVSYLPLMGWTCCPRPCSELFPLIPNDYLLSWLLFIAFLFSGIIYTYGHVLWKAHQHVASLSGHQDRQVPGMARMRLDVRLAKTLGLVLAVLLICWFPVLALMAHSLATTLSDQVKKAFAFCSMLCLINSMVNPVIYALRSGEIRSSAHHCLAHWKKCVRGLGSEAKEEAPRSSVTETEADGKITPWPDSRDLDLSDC
T3 sequence (Q8NER1 whole entry): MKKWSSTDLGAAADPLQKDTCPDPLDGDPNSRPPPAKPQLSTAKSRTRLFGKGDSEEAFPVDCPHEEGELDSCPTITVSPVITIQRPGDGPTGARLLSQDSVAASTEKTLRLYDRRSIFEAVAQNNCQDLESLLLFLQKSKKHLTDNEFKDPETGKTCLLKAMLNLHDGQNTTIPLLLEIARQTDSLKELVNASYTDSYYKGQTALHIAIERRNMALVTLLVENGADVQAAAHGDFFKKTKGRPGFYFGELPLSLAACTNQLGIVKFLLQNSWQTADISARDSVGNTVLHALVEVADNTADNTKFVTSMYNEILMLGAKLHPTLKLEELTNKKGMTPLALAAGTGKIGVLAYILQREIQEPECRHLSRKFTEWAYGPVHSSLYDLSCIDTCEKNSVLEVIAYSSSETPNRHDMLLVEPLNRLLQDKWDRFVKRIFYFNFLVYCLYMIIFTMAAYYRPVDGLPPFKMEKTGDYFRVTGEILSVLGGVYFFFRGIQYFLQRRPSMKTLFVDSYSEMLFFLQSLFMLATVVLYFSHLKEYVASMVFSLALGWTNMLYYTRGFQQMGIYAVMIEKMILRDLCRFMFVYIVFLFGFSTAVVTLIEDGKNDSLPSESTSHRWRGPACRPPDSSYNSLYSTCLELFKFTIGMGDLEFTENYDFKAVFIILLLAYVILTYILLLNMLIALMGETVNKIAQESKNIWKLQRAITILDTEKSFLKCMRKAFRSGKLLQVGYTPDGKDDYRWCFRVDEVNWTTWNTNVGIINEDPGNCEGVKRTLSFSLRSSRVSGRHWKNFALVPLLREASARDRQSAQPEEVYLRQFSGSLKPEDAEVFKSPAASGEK

In the case of `CC(C)Cn1nnc(CNC(=O)c2ccc(-c3ccccc3)cc2)n1`, the IC50 (commonly the midpoint of a concentration-inhibition curve) is greater than 50 µM in experiment [1], greater than 25 µM in the experiment with RBL-2H3, greater than 10 µM in experiment [2] and greater than 10 µM in experiment [3]. The Ki at Cannabinoid receptor 1 and on Cannabinoid receptor 2 was greater than 10 µM throughout. Besides, the EC50 (commonly the concentration needed to bring the measured effect to its halfway point) in experiment [4] is greater than 100 µM; in experiment [6], 53.5 µM. In addition, the Efficacy was determined as 0% in experiment [5] and 10.2% in [7].
As to `COC(=O)Cn1nnc(Cc2ccc(-c3ccccc3)cc2)n1`, the IC50 in experiment [1] was greater than 50 µM; with RBL-2H3, greater than 25 µM; in experiment [2], greater than 10 µM; in experiment [3] it was greater than 10 µM. The figures for the Ki at Cannabinoid receptor 1 and at Cannabinoid receptor 2 were greater than 10 µM and 8.1 µM, respectively. Moreover, the EC50 in experiment [4] and in [6] was greater than 100 µM throughout. Also, the Efficacy in [5] came to 36%; in experiment [7], 0%.
With `COC(=O)Cn1nnnc1CNC(=O)c1ccc(-c2ccccc2)cc1`, the IC50 in experiment [1] is greater than 50 µM; in the experiment on RBL-2H3, greater than 25 µM; in experiment [2], greater than 10 µM; in [3], greater than 10 µM. Also, the Ki at Cannabinoid receptor 1 and on Cannabinoid receptor 2 was greater than 10 µM each time. The EC50 in experiment [4] was greater than 100 µM; in [6], 29.6 µM. In addition, the Efficacy in [5] stood at 0%; in experiment [7], 8.6%.
`COC(=O)Cn1nnnc1Cc1ccc(-c2ccccc2)cc1`: the IC50 in [1] was greater than 50 µM; with RBL-2H3, 4.9 µM; in [2], greater than 10 µM; in experiment [3] it was greater than 10 µM. Further, the Ki at Cannabinoid receptor 1 and on Cannabinoid receptor 2 was greater than 10 µM throughout. For the same molecule, the EC50 in experiment [4] and in [6] was greater than 100 µM each time. The Efficacy in experiment [5] and in experiment [7] was 0% in each case.
For `N#CCn1nnnc1Cc1ccc(-c2ccccc2)cc1`, the IC50 was greater than 50 µM in [1], 24.8 µM in the experiment on RBL-2H3, greater than 10 µM in [2] and greater than 10 µM in experiment [3]. Moreover, the Ki on Cannabinoid receptor 1 and on Cannabinoid receptor 2 was greater than 10 µM throughout. Also, the EC50 in experiment [4] was 26.3 µM; in experiment [6] it was greater than 100 µM. For the same molecule, the figures for the Efficacy in [5] and in experiment [7] were 83.2% and 5.4%, respectively.
As to `N#CCn1nnc(Cc2ccc(-c3ccccc3)cc2)n1`, the IC50 was greater than 50 µM in [1], 5.1 µM in the experiment with RBL-2H3, greater than 10 µM in [2] and greater than 10 µM in [3]. For the same molecule, the figures for the Ki on Cannabinoid receptor 1 and on Cannabinoid receptor 2 were greater than 10 µM and 6.2 µM, respectively. Moreover, the EC50 in experiment [4] was 16.2 µM; in experiment [6] it was greater than 100 µM. In addition, the Efficacy in [5] was determined as 102%; in experiment [7], 0%.

The values are drawn from ChEMBL document CHEMBL1145628, “New tetrazole-based selective anandamide uptake inhibitors” (Bioorg Med Chem Lett, 2008).
